ERAP1 inh – inhibitors of human ERAP1 aminopeptidase. Q9NZ08. recombinant ERAP1, Leu-AMC fluorescence, 60 min. inhibition, % at 10.7 µM. hit rate 0.15% among 340,000. AID 652197;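 active means mean replicate inhibition of at least 30%, or all replicates individually reaching that 30% level; inactive means mean below 30% and not every replicate reaching it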;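 further: 0% = neutral control wells and 100% = L-leucinethiol positive control wells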
FGF22 binding – shifts melting point of recombinant human FGF22; Q9HCT0; recombinant FGF22 thermal shift, SYPRO orange fluorescence; percent of sucrose octasulfate shift, DMSO zero; activity (Tm shift, normalised), % at 9.99 µM; hit rate 1.5% among 340,000; AID 651658;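 active means mean Tm shift, scaled 0 neutral to 100 positive control, at about 1.3% or above, every replicate too, limit read from the data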
Target sequence (Q9HCT0 whole entry, looked up): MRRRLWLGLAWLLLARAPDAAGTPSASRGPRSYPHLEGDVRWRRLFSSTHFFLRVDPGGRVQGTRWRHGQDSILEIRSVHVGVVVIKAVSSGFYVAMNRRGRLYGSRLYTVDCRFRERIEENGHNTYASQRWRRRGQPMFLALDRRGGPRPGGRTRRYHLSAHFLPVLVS
PDI turbidity – inhibitors of human protein disulfide isomerase. PDI insulin aggregation turbidity, A650, 90 min. inhibition, % at 10 µM. hit rate 0.052% among 350,000. AID 588391;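 active means mean inhibition across replicates of 30% or more, whatever share of single replicates reach that level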
ERp5 inh – blocks human ERp5 reductase activity on insulin; ERp5 insulin aggregation, absorbance 650 nm, 90 min; hit rate 0.05% among 350,000; inhibition, % at 9.99 µM;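 active means mean replicate inhibition above about 25%, with every replicate also reaching it, limit read from the data, passing the limit was not always enough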
S100A4 MyoIIA – inhibitors of human S100A4 binding to myosin IIA peptide. hit rate 0.14% among 360,000. P26447. AID 652163. S100A4/TAMRA-MyoIIA peptide fluorescence polarization. inhibition, % at 10.7 µM;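 active means mean inhibition of at least 70% across replicates, with every replicate also reaching that level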
Target sequence (P26447 whole entry, looked up): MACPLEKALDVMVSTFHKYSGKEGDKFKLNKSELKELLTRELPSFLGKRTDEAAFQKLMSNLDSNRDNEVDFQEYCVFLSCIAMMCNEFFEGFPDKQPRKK
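System – human S100A4 monomer protein, biochemical binding assay · Buffer or medium – Calcium-containing HEPES buffer, pH 7.2 · Timing – 5 min between mix addition and reading · Also added – TAMRA-labelled myosin IIA heavy-chain peptide probe, 5 nM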
* = called active by the depositor; ? = inconclusive; / = no result given. The full list was thinned out, with hits kept by preference.

SMILES	ERAP1 inh	FGF22 binding	PDI turbidity	ERp5 inh	S100A4 MyoIIA
COc1ccc(OCCNS(=O)(=O)c2cccc([N+](=O)[O-])c2)cc1	1	43*	3	6	0
O=C1CCC/C(=N/Nc2ccc(Cl)cc2)C1	0	44*	11	1	-3
CN1[C@@H]2Cn3c(ccc(C4=CCCCC4)c3=O)[C@H]1[C@@H](C(=O)NCc1ccc(F)cc1)[C@@H]2CO	-2	0	/	6	6
Cc1ccc(N2C(=O)CCC2(C(N)=O)c2ccccc2)cc1 (configuration not stated)	-7	0	4	-8	-1
CO[C@@H]1CN(C)C(=O)c2cc(NC(=O)Nc3cccc(F)c3)ccc2OC[C@H](C)N(C(C)=O)C[C@@H]1C	3	0	/	-22	7
COc1cc(N(C)C)ccc1C=c1c2ccccc2n2c1cc(-c1ccccc1)[n+]2C	40*	-1	?	4	?
COc1ccccc1/C=N/NC(=O)c1ccc(CN2C(=O)c3cccc4cccc2c34)cc1	/	0	0	-1	3
CCCCC(CCCCl)C(=O)Nc1ccccc1 (configuration not stated)	3	43*	-2	-2	-1
COc1ccc(CC(=O)Nc2ccc(/C(C)=N/NC(=O)c3cccc([N+](=O)[O-])c3)cc2)cc1	/	/	11	/	/
COc1ccc(Cl)cc1NC(=S)NNC(=O)c1cccnc1	6	43*	0	-1	-3
Cc1cc(C)nc(-n2ncc3c2CCCC3=O)n1	-1	43*	-15	-3	0
Cc1noc(C)c1S(=O)(=O)N(C)C[C@H]1OCCCC[C@H](C)Oc2ccc(NS(=O)(=O)c3ccc(F)cc3)cc2C(=O)N([C@@H](C)CO)C[C@@H]1C	/	0	/	/	/
O=c1cnnc(N/N=C/C2CC=CCC2)[nH]1 (configuration not stated)	5	44*	-2	-1	-1
CC(C)NC(=O)N1[C@@H](CO)[C@@H](c2ccccc2)C12CN(C(=O)Cc1cccnc1)C2	0	-1	/	-2	125*
CCC(=O)N1C[C@H](C)[C@@H](OC)CN(C)C(=O)c2ccc(NC(=O)c3ccc(F)cc3)cc2OC[C@H]1C	-1	0	/	-1	-6
Cc1csc(=O)n1CCC(=O)OCC(=O)Nc1cc([N+](=O)[O-])ccc1Cl	0	0	-6	-5	-4
COc1cccc(N=C(N)N)c1	-1	43*	-1	0	-2
CC1(C)N=C(N)NC(Nc2ccccc2Cl)=N1	0	43*	-9	-8	5
O=C(c1ccc(C(F)(F)F)cc1)C1CCCN(C(=O)CCN2CCCO2)C1 (configuration not stated)	-1	44*	-20	-5	2
Cc1cccc(Cc2cnc(N3C(=N)SC(C)C3=O)s2)c1 (configuration not stated)	-2	0	-6	-2	-4
C#CCOCCOCCOCCNc1nc(N2CCN(C(=O)[C@H](CCC(=O)O)n3cc(C(N)CO)nn3)CC2)nc(N2CCN(C(=O)[C@H](Cc3cc4ccccc4[nH]3)n3cc(C(N)[C@H](C)CC)nn3)CC2)n1 (some centres not stated)	/	/	8	/	/
CCOC(=O)c1cc2c(=O)n3ccccc3nc2n(Cc2ccco2)c1=NC(=O)c1ccccc1OC	36*	0	7	-1	-2
Cc1cc2nc(C(C)(C)C)cc(N)n2n1	-1	0	7	5	1
Cc1noc(C)c1NC(=O)Nc1cccc2c1O[C@H](CN(C)Cc1ccc(Oc3ccccc3)cc1)[C@@H](C)CN([C@@H](C)CO)C2=O	-1	0	/	8	-53
NC(=S)N=Nc1c(O)n(CCCl)c2ccc(Cl)cc12	3	44*	-4	-2	-12
SMILES	ERAP1 inh	FGF22 binding	PDI turbidity	ERp5 inh	S100A4 MyoIIA
CN1CCN(/N=C/c2cccc(Cl)c2Cl)CC1	5	44*	1	1	-9
O=C1ON=C(c2cccc([N+](=O)[O-])c2)/C1=C/c1ccc(O)cc1	0	/	8	-1	-4
O=C(OCC(=O)c1c[nH]c2ccccc12)c1ccc([N+](=O)[O-])s1	5	0	-4	-5	-2
COc1ccc(Oc2ccc(/C=C/C(=O)c3ccc(O)cc3)cc2[N+](=O)[O-])cc1	4	0	99*	-48	-7
CN1C(=O)OC2(C)CCc3ccccc3C12C (configuration not stated)	/	/	-3	/	/
CCOC(=O)C1CCN(c2c(NCCCN3CCCCC3)c(=O)c2=O)CC1	/	0	2	1	-1
CN=C(C)/C(C(=O)OC)=C(/O)c1ccccc1F	/	0	-9	2	1
CN1CCCC1CCNc1ccc2c(=O)c3ccccc3oc2c1 (configuration not stated)	180*	0	-2	-4	0
COc1ccc(-c2nc(CCl)cs2)cc1OC	-3	0	-3	1	1
COc1ccc(C2=NN(C(=O)CSc3nnc(C)n3C)C(c3ccco3)C2)cc1 (configuration not stated)	4	43*	-1	2	2
CN(C)c1ccc(C=Cc2nccc3ccccc23)cc1	4	0	/	-4	88*
CCn1c(SCC(=O)Nc2ccc3c(c2)c2ccccc2n3CC)nnc1-c1ccco1	/	/	56*	/	/
COc1cc(C(=O)NCC(=O)N/N=C/c2cccnc2)cc(OC)c1OC	0	0	-8	3	-6
C[C@@H]1CCCCO[C@@H](CN(C)CC2CCCCC2)[C@@H](C)CN([C@@H](C)CO)C(=O)c2cc(NC(=O)Nc3cccc4ccccc34)ccc2O1	-2	1.5*	/	0	15
O=S(=O)(c1ccc(S(=O)(=O)N2CCOCC2)cc1)N1CCCC1	2	43*	1	2	-3
CC(=O)Nc1ccc2nc(-c3ccncc3)[nH]c2c1	/	/	5	/	/
O=S(=O)(c1ccccc1)N1CCN=C1SCc1ccccc1	6	0	-9	4	-2
CCn1nc(C(=O)NNC(=O)c2ccc(OC(F)F)cc2)c2ccccc2c1=O	-4	0	-4	-6	0
C=CCN1C(=O)/C(=C2/Sc3ccc(OC)cc3N2C)SC1=NCc1ccccc1	0	1	-3	-4	-2
O=C(Cn1cncn1)c1ccccc1	0	0	-6	0	2
CC(=O)N1CCN(C(=O)COc2ccccc2C(=O)Nc2ccccc2)CC1	1	43*	6	1	0
CC(=O)Nc1ccc(SCC(=O)Nc2cc(C(C)(C)C)nn2-c2ccccc2)cc1	-3	1	-6	-2	3
CC(=O)Nc1ccc(C=NNc2nnc(NN=Cc3ccc(NC(C)=O)cc3)c3ccccc23)cc1	3	0	-7	0	72*
CCc1ccc2c(c1)C(=O)c1ccccc1C2=O	2	43*	5	-5	3
CSC1=Nc2ccccc2N=C(N2CCCC2)C1	-10	0	/	3	3
C=CCn1c(=N)n(CC(=O)c2ccccc2)c2ccccc21	-1	0	-3	8	1

Screening results: PubChem BioAssay, Broad Institute
